In ChEMBL document CHEMBL1145830, “Design, synthesis, and evaluation of psorospermin/quinobenzoxazine hybrids as structurally novel antitumor agents” (J Med Chem, 2003):

Tests used:
HeLa = assay: Inhibitory concentration against Hela cervix cancer cell line; type: functional, cell-based; details: Homo sapiens
Summary of the method: (§1)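 MTT growth assay: exponentially growing cells, (1-2) × 10^3 per well in 0.1 mL medium, were seeded on day 0 and cultured per supplier instructions. On day 1 an equal volume of medium carrying graded compound concentrations was added. On day 4 cultures received MTT (1 mg/mL in Dulbecco's PBS) for 4 h at 37 °C.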

NCI-H522 (human) = assay: Inhibitory concentration against H522 (NSCLS) cancer cell line
U-937 = assay: Inhibitory concentration against U937 lymphoma cancer cell line; type: functional, cell-based; details: Homo sapiens; summary of the method: as §1
Granta = assay: Inhibitory concentration against Granta lymphoma cancer cell line; type: functional, cell-based; details: Homo sapiens; summary of the method: as §1
RPMI-8226 [1] = assay: Inhibitory concentration against 8226 myeloma cancer cell line; type: functional, cell-based; details: Homo sapiens; summary of the method: as §1
HT-29 = assay: Inhibitory concentration against HT-29 colon cancer cell line; type: functional, cell-based; details: Homo sapiens; summary of the method: as §1
MCF7 = assay: Inhibitory concentration against MCF-7 breast cancer cell line; type: functional, cell-based; details: Homo sapiens; summary of the method: as §1
MIA PaCa-2 = assay: Inhibitory concentration against MIA PaCa pancreas cancer cell line; type: functional, cell-based; details: Homo sapiens; summary of the method: as §1
RPMI-8226 [2] = assay: Inhibitory concentration against 8226/Dox40 (Dox-Re) cancer cell line; type: functional, cell-based; details: Homo sapiens; summary of the method: as §1
DU-145 = assay: Inhibitory concentration against DU145 prostate cancer cell line; type: functional, cell-based; details: Homo sapiens; summary of the method: as §1

| IC50 (HeLa) | IC50 (NCI-H522 (human)) | IC50 (U-937) | IC50 (Granta) | IC50 (RPMI-8226 [1]) | IC50 (HT-29) | IC50 (MCF7) | IC50 (MIA PaCa-2) | IC50 (RPMI-8226 [2]) | IC50 (DU-145) | Compound |
| --- | --- | --- | --- | --- | --- | --- | --- | --- | --- | --- |
| 800 nM | 300 nM | 310 nM | 90 nM | 270 nM | 450 nM | 660 nM | 420 nM | 270 nM | 470 nM | N[C@H]1CCN(c2c(F)cc3c(=O)c(C(=O)O)cn4c3c2Oc2ccccc2-4)C1 |
| 290 nM | 70 nM | 30 nM | 4 nM | 90 nM | 140 nM | 240 nM | 90 nM | 50 nM | 80 nM | C[C@]1([C@H]2Cc3ccc4c(c3O2)-n2cc(C(=O)O)c(=O)c3cc(F)c(N5CC[C@H](N)C5)c(c32)O4)CO1 |
| 130 nM | 20 nM | 20 nM | 2 nM | 50 nM | 90 nM | 80 nM | 40 nM | 30 nM | 30 nM | C[C@@](O)(CCl)[C@H]1Cc2ccc3c(c2O1)-n1cc(C(=O)O)c(=O)c2cc(F)c(N4CC[C@H](N)C4)c(c21)O3 |

| Compound | IC50 (HeLa) | IC50 (NCI-H522 (human)) | IC50 (U-937) | IC50 (Granta) | IC50 (RPMI-8226 [1]) | IC50 (HT-29) | IC50 (MCF7) | IC50 (MIA PaCa-2) | IC50 (RPMI-8226 [2]) | IC50 (DU-145) |
| --- | --- | --- | --- | --- | --- | --- | --- | --- | --- | --- |
| COc1cc2c(c3oc4c(O)cccc4c(=O)c13)C[C@H]([C@@]1(C)CO1)O2 [PSOROSPERMIN] | 1460 nM | 770 nM | 270 nM | 40 nM | 290 nM | 1110 nM | 570 nM | 380 nM | 230 nM | 210 nM |
